Test results reported in ChEMBL document CHEMBL4316619 (Bioorg Med Chem Lett, 2019).
Active and inactive are the calls of the source. The rule behind the calls is not given here.

Legend:
[1] = system: Influenza A virus; test: Antiviral activity against Influenza A virus A/PR/8/34 (H1N1) infected in MDCK cells assessed as fold reduction in virus titer at 10 uM measured after 48 hrs by hemagglutination assay relative to control; format: functional, A/Puerto Rico/8/1934(H1N1)
Outline: (§1)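 MDCK cells were infected with A/PR/8/34 (H1N1) at MOI 0.1 and incubated with compound for 48 h. Supernatant virus was then quantified by hemagglutination assay and standard TCID50 analysis. The single-concentration screen used 10 μM and reports fold reduction in titer. Dose-response runs used triplicate cultures, with percent titer decrease back-calculated from TCID50.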

[2] = system: Influenza A virus; test: Antiviral activity against Influenza A virus A/PR/8/34 (H1N1) infected in MDCK cells assessed as reduction in virus titer measured after 48 hrs by hemagglutination assay; format: functional; conditions: A/Puerto Rico/8/1934(H1N1); outline: as §1
[3] = system: MDCK; test: Cytotoxicity against MDCK cells assessed as reduction in cell viability up to 100 uM measured after 48 hrs by CellTiter Glo assay; format: cell-based, Canis lupus familiaris; conditions: dog
Outline: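 MDCK cells were incubated with compound under the conditions of the 48 h replication assay. Cytotoxicity was read with the CellTiter-Glo ATP viability assay. Follow-up viability testing used 5, 10, 50 and 100 μM.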

[4] = Cytotoxicity against MDCK cells assessed as reduction in cell viability measured on day 5 by Celltiter-Glo luminescence assay; format: cell-based, Canis lupus familiaris; conditions: dog, MDCK cells
Outline: (§2)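 MDCK cells were infected with seasonal influenza A strains through NIAID resources and scored for protection from virus-induced cell death. Compounds were tested at four concentrations (0.8, 4, 20, 100 μM). EC50/EC90 (reduction of viral cell death) and CC50 (reduction of cell viability) were derived in μM, and SI50 = CC50/EC50.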

[5] = system: Influenza A virus H3N2; test: Antiviral activity against Influenza A virus (A/Brisbane/10/2007(H3N2)) infected in MDCK cells assessed as reduction in virus-induced cytopathic effect measured on day 5 by Celltiter-Glo luminescence assay; format: functional, organism-based; conditions: 120 h; outline: as §2
[6] = system: Influenza B virus; test: Antiviral activity against Influenza B virus (B/Brisbane/60/2008) infected in MDCK cells assessed as reduction in virus-induced cytopathic effect measured on day 5 by Celltiter-Glo luminescence assay; format: functional, organism-based
[7] = system: Saccharomyces cerevisiae; test: Effect on growth of Yeast 9526-6-2 harboring pYES at 50 uM measured up to 60 hrs; format: organism-based; conditions: in vivo
Outline: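 Control yeast carrying empty pYES and NS1-expressing NS1-pYES strain grown with DMSO or compound at 50 μM. Growth measured as OD600 at 22, 42 and 60 h.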

[8] = target: Non-structural protein 1 (Influenza A virus (strain A/Puerto Rico/8/1934 H1N1)) (UniProt P03496); test: Inhibition of NS1 in Influenza A virus A/PR/8/34 (H1N1) infected in MDCK cells assessed as restoration of protein-induced reduction in IFN-beta mRNA expression at 20 uM measured after 6 hrs by RT-PCR analysis; format: cell-based; conditions: Influenza A virus (A/Puerto Rico/8/1934(H1N1))
Outline: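 MDCK cells infected with A/PR/8/34 at MOI 2 and incubated 6 h with compound at 20 μM. Cells harvested; IFN-β and β-actin mRNA detected by RT-PCR. Poly(I:C) lane serves as positive control for IFN-β induction.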

[9] = system: Influenza A virus; test: Effect on NS1 protein expression in Influenza A virus A/PR/8/34 (H1N1) infected in MDCK cells at 20 uM by Western blot analysis; format: functional, organism-based; conditions: A/Puerto Rico/8/1934(H1N1)
Outline: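 MDCK cells, uninfected or infected with A/PR/8/34, treated with DMSO or compound at 20 μM. NS1 protein detected by Western blot, with α-tubulin as loading control.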

[10] = target: Luciferin 4-monooxygenase (Photinus pyralis) (UniProt P08659); test: Effect on firefly luciferase activity expressed in 293 cells at 50 uM by luminescence assay; format: cell-based
[11] = Stability of the compound in mouse liver microsomes assessed as parent compound remaining measured immediately; format: ADME, Microsome; conditions: read-out: Stability
Outline: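 Mouse liver microsomes; percent parent compound remaining measured at 0, 15 and 30 min.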

[12] = Apparent permeability across apical to basolateral side in human Caco2 cells measured after 2 hrs in presence of 3% BSA; format: ADME, cell-based; conditions: caco-2, 2 h
Outline: (§3)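 Permeability was measured across Caco-2 monolayers in both directions, apical to basolateral and basolateral to apical. […] Runs were done with and without 3% BSA, and mass recovery (%) was reported for each direction. Efflux ratio = Papp B→A / Papp A→B.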

[13] = Apparent permeability across basolateral to apical side in human Caco2 cells assessed as drug recovery; format: ADME, cell-based; conditions: caco-2; outline: as §3
[14] = Tmax in C57BL/6 mouse plasma at 30 mg/kg, ip; format: ADME, organism-based; conditions: mouse, in vivo
Outline: (§4)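 Male C57BL/6 mice, single intraperitoneal 30 mg/kg dose, N=3. Plasma, liver and lung concentrations followed over time to give concentration-time profiles, from which Tmax, Cmax, terminal t1/2, AUClast and AUCINF were derived.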

[15] = AUClast in C57BL/6 mouse plasma at 30 mg/kg, ip; format: ADME, organism-based; set-up: dose 30 mg/kg, route intraperitoneal, time 0 - last
Outline: (§5)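 Male C57BL/6 mice received a single intraperitoneal dose of 30 mg/kg (N=3). Compound concentrations were followed over time in plasma, liver and lung. Tmax, Cmax, terminal t1/2, AUClast and AUCINF were derived from the mean concentration-time profiles.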

[16] = AUC (infinity) in C57BL/6 mouse liver at 30 mg/kg, ip; format: ADME, organism-based; set-up: dose 30 mg/kg, time infinity, route intraperitoneal; outline: as §5
[17] = Cmax in C57BL/6 mouse lung at 30 mg/kg, ip; format: ADME, organism-based; set-up: dose 30 mg/kg, route intraperitoneal; outline: as §5
[18] = Terminal half life in C57BL/6 mouse lung at 30 mg/kg, ip; format: ADME, organism-based; conditions: read-out: beta t1/2 (converted); outline: as §4
[19] = Drug level in C57BL/6 mouse plasma at 30 mg/kg, ip measured at 1 hrs; format: ADME, organism-based; outline: as §4
[20] = Drug level in C57BL/6 mouse plasma at 30 mg/kg, ip measured at 8 hrs; format: ADME, organism-based; outline: as §4
[21] = Drug level in C57BL/6 mouse plasma at 30 mg/kg, ip measured at 24 hrs; format: ADME, organism-based; outline: as §4
[22] = Drug level in C57BL/6 mouse liver at 30 mg/kg, ip measured at 0.5 hrs; format: ADME, organism-based; conditions: in vivo; outline: as §5
[23] = Drug level in C57BL/6 mouse liver at 30 mg/kg, ip measured at 3 hrs; format: ADME, organism-based; conditions: in vivo; outline: as §5
[24] = Drug level in C57BL/6 mouse liver at 30 mg/kg, ip measured at 24 hrs; format: ADME, organism-based; conditions: in vivo; outline: as §5
[25] = Drug level in C57BL/6 mouse liver at 30 mg/kg, ip measured at 48 hrs; format: ADME, organism-based; conditions: in vivo; outline: as §5
[26] = Drug level in C57BL/6 mouse lung at 30 mg/kg, ip measured at 0.25 hrs; format: ADME, organism-based; conditions: in vivo; outline: as §5
[27] = Drug level in C57BL/6 mouse lung at 30 mg/kg, ip measured at 0.5 hrs; format: ADME, organism-based; conditions: in vivo; outline: as §5
[28] = Drug level in C57BL/6 mouse lung at 30 mg/kg, ip measured at 3 hrs; format: ADME, organism-based; conditions: in vivo; outline: as §5
[29] = Drug level in C57BL/6 mouse lung at 30 mg/kg, ip measured at 8 hrs; format: ADME, organism-based; conditions: in vivo; outline: as §5
[30] = Drug level in C57BL/6 mouse lung at 30 mg/kg, ip measured at 24 hrs; format: ADME, organism-based; conditions: in vivo; outline: as §5
[31] = Toxicity in C57BL/6 mouse assessed as effect on liver at 30 mg/kg, ip; format: organism-based; conditions: in vivo
[32] = Toxicity in C57BL/6 mouse assessed as adverse effect at 30 mg/kg, ip; format: organism-based; conditions: in vivo

Chain of Luciferin 4-monooxygenase (Photinus pyralis) (P08659 whole entry): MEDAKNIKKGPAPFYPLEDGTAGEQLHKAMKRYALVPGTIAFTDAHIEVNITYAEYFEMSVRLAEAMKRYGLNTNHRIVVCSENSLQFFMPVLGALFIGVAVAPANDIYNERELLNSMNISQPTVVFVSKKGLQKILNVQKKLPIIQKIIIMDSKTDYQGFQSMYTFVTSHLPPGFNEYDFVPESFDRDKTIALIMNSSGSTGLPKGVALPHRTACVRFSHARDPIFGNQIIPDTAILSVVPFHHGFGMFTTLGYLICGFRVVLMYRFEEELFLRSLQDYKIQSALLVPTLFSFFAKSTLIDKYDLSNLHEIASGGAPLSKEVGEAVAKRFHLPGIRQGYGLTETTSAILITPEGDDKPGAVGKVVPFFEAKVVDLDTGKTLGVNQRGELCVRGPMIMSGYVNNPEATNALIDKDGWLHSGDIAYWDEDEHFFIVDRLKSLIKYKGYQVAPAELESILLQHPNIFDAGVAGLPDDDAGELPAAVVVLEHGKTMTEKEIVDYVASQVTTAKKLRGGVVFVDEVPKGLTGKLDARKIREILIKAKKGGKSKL
Chain of Non-structural protein 1 (Influenza A virus (strain A/Puerto Rico/8/1934 H1N1)) (P03496 whole entry): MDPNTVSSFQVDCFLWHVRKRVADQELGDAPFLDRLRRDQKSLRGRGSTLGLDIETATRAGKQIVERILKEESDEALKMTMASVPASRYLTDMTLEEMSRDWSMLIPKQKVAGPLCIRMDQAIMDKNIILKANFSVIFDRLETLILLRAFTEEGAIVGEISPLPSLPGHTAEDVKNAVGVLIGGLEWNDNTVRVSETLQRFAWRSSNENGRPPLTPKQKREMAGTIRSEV

## COc1cc(-c2ccnc3c2c(C)nn3-c2ccc(C(F)(F)F)cc2)ccc1O
[1]
  fold change (FC): 128
[2]
  IC90: 0.155 µM
[3]
  Activity: Non-Toxic
[4]
  CC50 at 5 day: 19.8 to 27.8 µM
[5]
  EC50: 17 µM
  EC90: > 50 µM
[6]
  Activity: inactive
[7]
  Activity: Non-Toxic
[8]
  inhibition: Active
[9]
  Activity: inactive
[10]
  Activity: inactive
[11]
  remaining at 0 min: 100%
[12]
  Papp: 0.22 ×10⁻⁶ cm/s
[13]
  Drug recovery: 9%
[14]
  Tmax: 0.25 h
[15]
  AUC(0-t): 7660 ng·h/mL
[16]
  AUC(0-inf): 80300 ng·h/mL
[17]
  Cmax: 18600 ng/mL
[18]
  half-life: 4.5 h
[19]
  concentration at 1 h: 5120 nM
[20]
  concentration at 8 h: 555 nM
[21]
  concentration at 24 h: 20 nM
[22]
  Drug uptake: 62599 nmol/kg
[23]
  Drug uptake: 10058 nmol/kg
[24]
  Drug uptake: 224 nmol/kg
[25]
  Drug uptake: 23 nmol/kg
[26]
  Drug uptake: 46490 nmol/kg
[27]
  Drug uptake: 36057 nmol/kg
[28]
  Drug uptake: 10951 nmol/kg
[29]
  Drug uptake: 3931 nmol/kg
[30]
  Drug uptake: 168 nmol/kg
[31]
  Activity: Non-Toxic
[32]
  Activity: Non-Toxic
